# Values joined by “and” are separate entries in the source; they are usually repeats but may differ in a detail not shown here. Equal values may be shown once.
# Tests used:
# HEK-293T = experiment: Multiplex assay against HEK293T; format: toxicity, cell-based; conditions: human, number of replicates 2
# Method in brief: (§1)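 On a CQ1 microscope at 37°C and 5% CO2, live cells were imaged after compound addition. They had been stained at seeding with Hoechst33342, BioTracker Green Microtubule Cytoskeleton Dye, MitoTracker Red and Annexin V Alexa Fluor 680. CellPathfinder machine-learning gating assigned cells to Hoechst high-intensity objects or normal cells, normal cells to healthy, pyknosed or fragmented nuclei, and pyknosed cells to mitotic or apoptotic. Tubulin, mitochondrial-mass and membrane-permeability phenotypes are per cents of healthy-nucleus cells.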
# U2OS = experiment: Multiplex assay against U2OS; format: toxicity, cell-based; conditions: human, number of replicates 2; method in brief: as §1
# [1] = 24 h, 1 µM, compound concentration 1 uM
# [2] = 24 h, 10 µM, compound concentration 10 uM
# [3] = 48 h, 1 µM, compound concentration 1 uM
# [4] = 48 h, 10 µM, compound concentration 10 uM
# [5] = 12 h, 1 µM, compound concentration 1 uM
# [6] = 12 h, 10 µM, compound concentration 10 uM
smiles,measurement,setting,value
Cn1c(Nc2c(Cl)cccc2Cl)nc2ccc3nc[nH]c(=O)c3c21,Population Mitochondria Different-Phenotype (%),HEK-293T; [1],6% and 1%
same,Population Mitotic Cells (%),HEK-293T; [1],27% and 60%
same,Population Normal (%),HEK-293T; [1],89% and 92%
same,Population Pyknosed Nuclei (%),HEK-293T; [1],14% and 10%
same,Population Tubulin-Different-Phenotype (%),HEK-293T; [1],24% and 13%
same,Total Cell Count,HEK-293T; [1],675 and 1010
same,Population Apoptotic (%),HEK-293T; [2],21% and 17%
same,Population Fragmented Nuclei (%),HEK-293T; [2],2%
same,Population Healthy Nuclei (%),HEK-293T; [2],85% and 81%
same,Population Hoechst High Intensity Objects (%),HEK-293T; [2],3%
same,Population Membrane Permeable-Phenotype (%),HEK-293T; [2],2%
same,Population Mitochondria Different-Phenotype (%),HEK-293T; [2],4% and 3%
same,Population Mitotic Cells (%),HEK-293T; [2],78% and 82%
same,Population Normal (%),HEK-293T; [2],96%
same,Population Pyknosed Nuclei (%),HEK-293T; [2],12% and 15%
same,Population Tubulin-Different-Phenotype (%),HEK-293T; [2],16% and 18%
same,Total Cell Count,HEK-293T; [2],1151 and 1278
same,Population Apoptotic (%),HEK-293T; [3],36% and 15%
same,Population Fragmented Nuclei (%),HEK-293T; [3],12% and 15%
same,Population Healthy Nuclei (%),HEK-293T; [3],81% and 80%
same,Population Hoechst High Intensity Objects (%),HEK-293T; [3],10% and 8%
same,Population Membrane Permeable-Phenotype (%),HEK-293T; [3],2% and 3%
same,Population Mitochondria Different-Phenotype (%),HEK-293T; [3],1% and 0%
same,Population Mitotic Cells (%),HEK-293T; [3],63% and 84%
same,Population Normal (%),HEK-293T; [3],89% and 91%
same,Population Pyknosed Nuclei (%),HEK-293T; [3],5% and 4%
same,Population Tubulin-Different-Phenotype (%),HEK-293T; [3],4% and 5%
same,Total Cell Count,HEK-293T; [3],1439 and 2070
same,Population Apoptotic (%),HEK-293T; [4],19% and 27%
same,Population Fragmented Nuclei (%),HEK-293T; [4],4%
same,Population Healthy Nuclei (%),HEK-293T; [4],79% and 76%
same,Population Hoechst High Intensity Objects (%),HEK-293T; [4],3%
same,Population Membrane Permeable-Phenotype (%),HEK-293T; [4],4%
same,Population Mitochondria Different-Phenotype (%),HEK-293T; [4],3%
same,Population Mitotic Cells (%),HEK-293T; [4],80% and 72%
same,Population Normal (%),HEK-293T; [4],96%
same,Population Pyknosed Nuclei (%),HEK-293T; [4],16% and 18%
same,Population Tubulin-Different-Phenotype (%),HEK-293T; [4],16% and 24%
same,Total Cell Count,HEK-293T; [4],1576 and 1527
same,Population Apoptotic (%),U2OS; [5],40% and 66%
same,Population Healthy Nuclei (%),U2OS; [5],64% and 87%
same,Population Hoechst High Intensity Objects (%),U2OS; [5],0%
same,Population Membrane Permeable-Phenotype (%),U2OS; [5],0% and 1%
same,Population Mitochondria Different-Phenotype (%),U2OS; [5],0%
same,Population Mitotic Cells (%),U2OS; [5],60% and 33%
same,Population Normal (%),U2OS; [5],100%
same,Population Pyknosed Nuclei (%),U2OS; [5],10% and 7%
same,Population Tubulin-Different-Phenotype (%),U2OS; [5],100% and 96%
same,Population Apoptotic (%),U2OS; [6],66% and 52%
same,Population Healthy Nuclei (%),U2OS; [6],59% and 84%
same,Population Hoechst High Intensity Objects (%),U2OS; [6],0%
same,Population Membrane Permeable-Phenotype (%),U2OS; [6],0% and 1%
same,Population Mitochondria Different-Phenotype (%),U2OS; [6],0% and 1%
same,Population Mitotic Cells (%),U2OS; [6],33% and 47%
same,Population Normal (%),U2OS; [6],100% and 99%
same,Population Pyknosed Nuclei (%),U2OS; [6],11% and 10%
same,Population Tubulin-Different-Phenotype (%),U2OS; [6],56% and 81%
same,Population Apoptotic (%),U2OS; [1],50% and 53%
same,Population Healthy Nuclei (%),U2OS; [1],62% and 87%
same,Population Hoechst High Intensity Objects (%),U2OS; [1],0%
same,Population Membrane Permeable-Phenotype (%),U2OS; [1],0% and 2%
same,Population Mitochondria Different-Phenotype (%),U2OS; [1],2% and 0%
same,Population Mitotic Cells (%),U2OS; [1],50% and 46%
same,Population Normal (%),U2OS; [1],100%
same,Population Pyknosed Nuclei (%),U2OS; [1],10% and 8%
same,Population Tubulin-Different-Phenotype (%),U2OS; [1],100% and 95%
same,Population Apoptotic (%),U2OS; [2],75% and 45%
same,Population Healthy Nuclei (%),U2OS; [2],55% and 78%
same,Population Hoechst High Intensity Objects (%),U2OS; [2],1% and 0%
same,Population Membrane Permeable-Phenotype (%),U2OS; [2],2%
same,Population Mitochondria Different-Phenotype (%),U2OS; [2],0%
same,Population Mitotic Cells (%),U2OS; [2],25% and 54%
same,Population Normal (%),U2OS; [2],98% and 100%
same,Population Pyknosed Nuclei (%),U2OS; [2],11% and 13%
same,Population Tubulin-Different-Phenotype (%),U2OS; [2],68% and 77%
same,Population Apoptotic (%),U2OS; [3],56% and 75%
same,Population Healthy Nuclei (%),U2OS; [3],58% and 89%
same,Population Hoechst High Intensity Objects (%),U2OS; [3],0%
same,Population Membrane Permeable-Phenotype (%),U2OS; [3],0% and 1%
same,Population Mitochondria Different-Phenotype (%),U2OS; [3],0%
same,Population Mitotic Cells (%),U2OS; [3],43% and 25%
same,Population Normal (%),U2OS; [3],100% and 99%
same,Population Pyknosed Nuclei (%),U2OS; [3],20% and 7%
same,Population Tubulin-Different-Phenotype (%),U2OS; [3],100% and 97%
same,Population Apoptotic (%),U2OS; [4],75% and 67%
same,Population Healthy Nuclei (%),U2OS; [4],21% and 58%
same,Population Hoechst High Intensity Objects (%),U2OS; [4],1% and 0%
same,Population Membrane Permeable-Phenotype (%),U2OS; [4],5% and 10%
same,Population Mitochondria Different-Phenotype (%),U2OS; [4],5% and 2%
same,Population Mitotic Cells (%),U2OS; [4],24% and 32%
same,Population Normal (%),U2OS; [4],98% and 99%
same,Population Pyknosed Nuclei (%),U2OS; [4],34% and 28%
same,Population Tubulin-Different-Phenotype (%),U2OS; [4],61% and 74%
